PHOSPHO1 block: inhibitors of human PHOSPHO1 phosphatase. recombinant PHOSPHO1, absorbance phosphatase assay. actives 1.1% (n = 290,000). Q8TCT1. AID 1565. inhibition, % at 13.3 µM; in the data active = inhibition above about 60%
Tb hexokinase: blocks Trypanosoma brucei hexokinase 1 activity; inhibition, % at 10 µM; recombinant TbHK1, G6PDH-coupled NADH A340; actives 0.11% (n = 220,000);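 active = inhibition of 50% or more in the single-dose primary screen; inactive = inhibition below 50%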
EP2 antag: blocks the human prostaglandin E2 receptor EP2 | P43116 | C6 glioma cells expressing human EP2, cAMP TR-FRET; cells stimulated with saturating PGE2 | inhibition, % at 25 µM | actives 0.52% (n = 260,000) | AID 1422;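 active = percent inhibition above 40 after rounding to a whole number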;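 also: rat C6 glioma host cells with rolipram phosphodiesterase inhibitor present; the protocol text gives 20 µM as final concentration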
Target sequence (P43116 whole entry, looked up): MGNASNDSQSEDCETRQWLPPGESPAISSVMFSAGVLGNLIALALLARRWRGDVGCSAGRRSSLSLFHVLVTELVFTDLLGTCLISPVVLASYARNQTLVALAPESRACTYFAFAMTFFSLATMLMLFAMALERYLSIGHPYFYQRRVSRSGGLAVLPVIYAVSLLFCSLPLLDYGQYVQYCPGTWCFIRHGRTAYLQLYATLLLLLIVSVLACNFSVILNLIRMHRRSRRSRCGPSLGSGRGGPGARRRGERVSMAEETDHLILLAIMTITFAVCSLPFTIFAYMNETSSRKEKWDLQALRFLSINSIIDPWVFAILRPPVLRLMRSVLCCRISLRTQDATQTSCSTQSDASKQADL
PfG6PD inh: PfG6PD (Plasmodium falciparum) enzyme inhibition | AID 504690 | inhibition, % at 20 µM | PfGluPho enzyme, NADPH resazurin-diaphorase fluorescence | actives 0.78% (n = 350,000);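 active = inhibition reaching at least a set limit at 20 µM in the primary screen, cut at about 59% in these data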;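 also: 0% = DMSO wells with substrate and 100% = DMSO wells lacking glucose-6-phosphate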
HKDC1 inh: inhibitors of human hexokinase HKDC1; inhibition, % at 20 µM; Q2TB90; recombinant HKDC1, G6PDH/diaphorase resazurin coupled fluorescence; AID 493160; actives 0.16% (n = 340,000);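 active = inhibition above about 35% when tested at 20 µM, limit read from the data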;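 also: plate controls were DMSO wells with enzyme for no effect and DMSO wells lacking enzyme for full effect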
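Test system: recombinant HKDC1 (HK5) hexokinase enzyme, produced in-house; Amount: enzyme 5 µg/mL final; Buffer or medium: Tris pH 8.0 buffer with MgCl2, Tween-20, BSA, BME; Reagent: glucose and ATP substrates; Doses: 20 µM test compound, 1% DMSO; Incubation: 90 min reaction incubation at room temperature, dark; Detection: resorufin fluorescence at 613 nm.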
EP2 mod: modulators of human EP2 prostaglandin E2 receptor. P43116. EP2-expressing cells, cAMP HTRF FRET, PGE2 co-stimulation. induction, % at 25 µM. actives 0.83% (n = 260,000). AID 940;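 active = compounds whose cAMP rise, as percent of the full-agonist control response, exceeds 60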;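 also: rat C6 glioma line stably carrying human EP2 under a CMV promoter; the protocol text gives 20 µM as final concentration; 100% = response of wells given 1 µM PGE2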
* hit, by the source's call; . = no result given. In the library only some 2.5% were active in any assay of this set; here they are far more common.

SMILES	PHOSPHO1 block	Tb hexokinase	EP2 antag	PfG6PD inh	HKDC1 inh	EP2 mod
CCn1c(SCC(=O)N2CCOCC2)nnc1C(C)NC(=O)c1ccccc1 (stereo not drawn)	63*	.	.	10	-4	.
CCOC(=O)c1[nH]c2ccc(Br)cc2c1NC(=O)CCN1CCN(C(=O)OCC)CC1	65*	-13	17	-5	1	-10
CCc1ccc(C2Nc3ccccc3NC3=C2C(=O)CC(C)(C)C3)cc1 (stereo not drawn)	.	.	9	.	.	-7
CN(C)S(=O)(=O)n1cc(/C=C(\NC(=O)c2ccccc2Cl)C(=O)NCCN2CCOCC2)c2ccccc21	65*	.	.	-5	5	.
CCOc1ccc(-n2c(SCC(=O)NC(C)(C)C)nnc2-c2ccccn2)cc1	.	.	8	.	.	-11
CCc1ccc2nc(SCC(=O)NCc3ccco3)c(C)cc2c1	.	.	4	.	.	50
O=C(c1ccco1)N1CCN(Cc2nc(Cc3ccccc3)no2)CC1	60*	-3	3	-9	-28	-13
CCC(Sc1nnc2c3ccccc3n(C)c2n1)C(=O)NC(C(=O)OC)c1ccccc1 (stereo not drawn)	.	.	10	.	.	19
COc1ccc(NC(=S)Nc2ccc(OC)cc2OC)c(OC)c1	64*	-9	4	-1	-3	-71
CCCC(=O)Nc1nc(-c2ccc(C)cc2)c(C)s1	.	.	4	.	.	-16
COCCNC(=O)CSc1cc(-c2ccccc2)c2ccc(OC)cc2n1	21	-18	11	-9	5	63*
C/C(=N\NC(=O)c1c(C)nc2ccccn12)c1ccccc1F	8	.	.	-13	0	.
S=c1[nH]nc(CSc2nc3ccccc3s2)o1	105*	6	12	-2	0	-18
Cc1ccccc1OC1C(=O)N(C2CCCC2)C1c1ccc2c(c1)OCO2 (stereo not drawn)	.	.	9	.	.	61*
Cc1nc2oc3c(NCC4CCCO4)ncnc3c2c2c1COC(C)(C)C2 (stereo not drawn)	20	-10	5	13	18	14
CC1(C)CC(=O)c2sc(NC(=O)CS(=O)(=O)Cc3ccccc3)nc2C1	.	.	13	.	.	-1
CCNCc1ccccc1OCc1ccccc1	69*	-3	7	-21	6	24
COC(=O)COc1ccc(S(=O)(=O)N2CCC(C(N)=O)CC2)cc1C	.	.	10	.	.	-1
COc1ccc(-c2nnc3ccc(SC(C(C)=O)C(C)=O)nn23)cc1OC	106*	-8	15	2	-5	7
CC(C)CNC(=S)NNC(=O)c1csc2ccccc12	88*	-6	5	-26	-5	-23
Cc1ccc2[nH]c(=O)c(CN(Cc3ccccc3)C(c3nnnn3C3CCCCC3)C(C)C)cc2c1 (stereo not drawn)	.	.	14	.	.	51
COCCCn1c(SCC(=O)Nc2cc(OC)ccc2OC)nnc1-c1ccoc1C	.	.	7	.	.	-27
Cc1ccc(C(=O)OCC(=O)Nc2sc3c(c2C#N)CCCCC3)cc1NC(=O)c1ccco1	3	-5	5	-36	6	0
Oc1c(Br)cc(Br)cc1C=Nc1ccc2c(c1)OCCO2	-13	-6	10	18	7	-18
CC(=O)c1ccc2c(c1)C1C=CCC1C(c1ccncc1)N2 (stereo not drawn)	48	-21	12	33	11	-23
SMILES	PHOSPHO1 block	Tb hexokinase	EP2 antag	PfG6PD inh	HKDC1 inh	EP2 mod
COc1ccc(C(=O)NC(=S)Nc2sc3c(c2C(N)=O)CCC(C)C3)cc1 (stereo not drawn)	.	.	5	.	.	-6
Cc1ccc2c(c1)/C(=N/OS(=O)(=O)c1ccccc1)CCS2	.	1	8	10	-1	.
O=C(Nc1ccc(NC(=O)C2CC2)nc1)c1ccccn1	-6	-15	41*	0	-2	-1
O=C(O)CCN1C(=O)/C(=C/c2ccc(-c3nc4ccccc4s3)o2)SC1=S	101*	10	.	5	-3	12
CCOC(=O)c1c(NC(=O)CS)sc2c1CCCC2	.	.	10	.	.	14
Cc1cc(C)c2nc3c(c([C@H](O)[C@@H]4CCCCN4)c2c1)CC/C3=C\c1ccc(Cl)cc1	.	.	50*	.	.	13
Cc1ccccc1N(CC(=O)NC(C)(C)C)C(=O)CNC(=O)c1cccs1	.	.	14	.	.	-15

Source: PubChem (several laboratories)
